The source made the active and inactive calls. The rule behind the calls is not given here.
Columns and labels:
NFS-60 [1] = test: Induction of apoptosis in mouse NFS60 cells assessed as total apoptotic cells at IC50 incubated for 72 hrs by annexin V/propidium iodide staining based flow cytometry (reference value: 0.495 +/- 0.01%); assay type: functional
NFS-60 [2] = test: Induction of apoptosis in mouse NFS60 cells assessed as viable cells level at IC50 incubated for 72 hrs by annexin V/propidium iodide staining based flow cytometry (reference value: 99.52%); assay type: functional
NFS-60 [3] = test: Induction of apoptosis in mouse NFS60 cells assessed as necrotic cells level at IC50 incubated for 72 hrs by annexin V/propidium iodide staining based flow cytometry (reference value: 0.01%); assay type: functional
HepG2 [4] = test: Induction of apoptosis in human HepG2 cells assessed as necrotic cells level at IC50 incubated for 72 hrs by annexin V/propidium iodide staining based flow cytometry (reference value: 0.87%); assay type: functional
HepG2 [5] = test: Induction of caspase-independent apoptosis in human HepG2 cells assessed as AIF1 release level using tetramethylbenzidine as substrate incubated for 1 hr by ELISA (reference value: 1.18 +/- 0.06 ng/ml); assay type: functional
Procedure, shortened: (§1)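 Extracts of untreated and treated cells added to anti-AIF1-coated wells. Incubated 1 h with HRP-conjugated antibody, washed, then TMB substrate added. Reaction stopped after 10 min and read at 450 nm. AIF1 reported in ng/mL, mean ± SEM.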

MCF7 [6] = test: Induction of apoptosis in human MCF7 cells assessed as caspase 3/7 activity using DEVD aminoluciferin as substrate at IC50 after 24 hrs […] relative to control; assay type: functional
Procedure, shortened: (§2)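 Caspase 3/7 activation measured with Caspase-Glo 3/7 kit using a luminogenic caspase-cleavable substrate. […] Reported as percent activation, mean ± SEM.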

MCF7 [7] = test: Induction of apoptosis in human MCF7 cells assessed as early apoptotic cells level at IC50 incubated for 72 hrs by annexin V/propidium iodide staining based flow cytometry (reference value: 0.01%); assay type: functional
WI-38 = test: Cytotoxicity against human WI38 cells assessed as cell growth inhibition incubated for 72 hrs by MTT assay; assay type: cell-based; conditions: for IC50: Homo sapiens, WI-38, 72 h; for EC100: human, wi-38, 72 h
Procedure, shortened: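 Wi-38 fibroblasts grown in DMEM with 10% FBS and seeded at 5×10^3 per well. Attachment 24 h, then serial concentrations for 72 h at 37°C, 5% CO2. MTT stock (5 mg/mL) added for 3 h at 37°C, DMSO solubilization, absorbance at 570 nm. IC50 estimated.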

MCF7 [8] = test: Induction of caspase-independent apoptosis in human MCF7 cells assessed as AIF1 release level using tetramethylbenzidine as substrate incubated for 1 hr by ELISA (reference value: 2.28 +/- 0.06 ng/ml); assay type: functional; procedure, shortened: as §1
NFS-60 [9] = test: Induction of apoptosis in mouse NFS60 cells assessed as late apoptotic cells at IC50 incubated for 72 hrs by annexin V/propidium iodide staining based flow cytometry (reference value: 0.015 +/- 0.01%)
HepG2 [10] = test: Induction of apoptosis in human HepG2 cells assessed as total apoptotic cells at IC50 incubated for 72 hrs by annexin V/propidium iodide staining based flow cytometry (reference value: 0.169 +/- 0.02%); assay type: functional
NFS-60 [11] = test: Induction of apoptosis in mouse NFS60 cells assessed as induction of cell shape loss by phase contrast inverted fluorescence microscopy; assay type: functional, cell-based
NFS-60 [12] = test: Induction of apoptosis in mouse NFS60 cells assessed as early apoptotic cells level at IC50 incubated for 72 hrs by annexin V/propidium iodide staining based flow cytometry (reference value: 0.46%); assay type: functional
[13] = Selectivity index, ratio of IC50 for human WI38 cells to IC50 for human HepG2 cells; assay type: toxicity; conditions: WI38 cells versus HepG2 cells, read-out: Ratio IC50
Procedure, shortened: (§3)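 SI calculated as IC50 on normal Wi-38 fibroblasts divided by IC50 on the cancer cell line. Both came from 72 h MTT assays.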

HepG2 [14] = test: Induction of apoptosis in human HepG2 cells assessed as late apoptotic cells at IC50 incubated for 72 hrs by annexin V/propidium iodide staining based flow cytometry (reference value: 0.1 +/- 0.001%); assay type: functional
NFS-60 [15] = test: Induction of apoptosis in mouse NFS60 cells assessed as caspase 3/7 activity using DEVD aminoluciferin as substrate at IC50 after 24 hrs […] relative to control; assay type: functional; procedure, shortened: as §2
MCF7 [16] = test: Induction of apoptosis in human MCF7 cells assessed as induction of cell shrinkage by phase contrast inverted fluorescence microscopy; assay type: functional, cell-based
MCF7 [17] = test: Induction of apoptosis in human MCF7 cells assessed as early apoptotic cells at IC50 incubated for 72 hrs by annexin V/propidium iodide staining based flow cytometry (reference value: 0.47 +/- 0.01%); assay type: functional
[18] = Selectivity index, ratio of IC50 for human WI38 cells to IC50 for human MCF7 cells; assay type: toxicity; conditions: WI38 cells versus MCF7 cells, read-out: Ratio IC50; procedure, shortened: as §3
HepG2 [19] = test: Induction of apoptosis in human HepG2 cells assessed as induction of cell shape loss by phase contrast inverted fluorescence microscopy; assay type: functional, cell-based
HepG2 [20] = test: Induction of apoptosis in human HepG2 cells assessed as early apoptotic cells at IC50 incubated for 72 hrs by annexin V/propidium iodide staining based flow cytometry (reference value: 0.78 +/- 0.09%); assay type: functional
[21] = Selectivity index, ratio of IC50 for human WI38 cells to IC50 for mouse NFS60 cells; procedure, shortened: as §3
NFS-60 [22] = test: Induction of apoptosis in mouse NFS60 cells assessed as early apoptotic cells at IC50 incubated for 72 hrs by annexin V/propidium iodide staining based flow cytometry (reference value: 0.02 +/- 0.01%); assay type: functional
NFS-60 [23] = test: Cytotoxicity against mouse NFS60 cells assessed as cell growth inhibition incubated for 72 hrs by MTT assay; assay type: functional, cell-based; conditions: NFS-60, 72 h
Procedure, shortened: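 Cells grown in RPMI-1640 with 10% FBS and seeded at 5×10^3 per well. After 24 h, serial concentrations given for 72 h at 37°C, 5% CO2. Then 5 mg/mL MTT stock added for 3 h, formazan dissolved in DMSO, A570 read. IC50 calculated from the curves.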

MCF7 [24] = test: Induction of apoptosis in human MCF7 cells assessed as viable cells level at IC50 incubated for 72 hrs by annexin V/propidium iodide staining based flow cytometry (reference value: 99.5%); assay type: functional
HepG2 [25] = test: Induction of apoptosis in human HepG2 cells assessed as viable cells level at IC50 incubated for 72 hrs by annexin V/propidium iodide staining based flow cytometry (reference value: 98.97%); assay type: functional
MCF7 [26] = test: Induction of apoptosis in human MCF7 cells assessed as late apoptotic cells level at IC50 incubated for 72 hrs by annexin V/propidium iodide staining based flow cytometry (reference value: 0.01%); assay type: functional
NFS-60 [27] = test: Induction of apoptosis in mouse NFS60 cells assessed as induction of cell shrinkage by phase contrast inverted fluorescence microscopy; assay type: functional, cell-based
NFS-60 [28] = test: Induction of apoptosis in mouse NFS60 cells assessed as late apoptotic cells level at IC50 incubated for 72 hrs by annexin V/propidium iodide staining based flow cytometry (reference value: 0.01%); assay type: functional
HepG2 [29] = test: Induction of apoptosis in human HepG2 cells assessed as late apoptotic cells level at IC50 incubated for 72 hrs by annexin V/propidium iodide staining based flow cytometry (reference value: 0.1%); assay type: functional

Row | SMILES | Activity (NFS-60 [1]) | Activity (NFS-60 [2]) | Activity (NFS-60 [3]) | Activity (HepG2 [4]) | Activity (HepG2 [5]) | Activity (MCF7 [6]) | Activity (MCF7 [7]) | IC50 (WI-38) | EC100 (WI-38) | Activity (MCF7 [8]) | Activity (NFS-60 [9]) | Activity (HepG2 [10]) | Activity (NFS-60 [11]) | Activity (NFS-60 [12]) | selectivity ratio [13] | Activity (HepG2 [14]) | Activity (NFS-60 [15]) | Activity (MCF7 [16]) | Activity (MCF7 [17]) | selectivity ratio [18] | also measured
1 | O=C(Cc1ccccc1)OC1(C(=O)Nc2ccc([N+](=O)[O-])cc2)CCCCC1 | 34.129% | 61.34% | 14.8% | 7.13% | 1.23 ng/mL | 43.04% | 7.06% | 43.9 nM | 0.032 µM | 2.33 ng/mL | 20.09% | 33.485% | Active | 5.65% | 3.09 | 27.77% | 45.41% | Active | 11.885% | 5.7 | Activity (HepG2 [19]): Active; Activity (HepG2 [20]): 6.0649%; Ratio IC50 [21]: 5.419; Activity (NFS-60 [22]): 13.64%; IC50 (NFS-60 [23]): 8.1 nM; Activity (MCF7 [24]): 59.23%; Activity (HepG2 [25]): 63.53%; Activity (MCF7 [26]): 20.57%; Activity (NFS-60 [27]): Active; Activity (NFS-60 [28]): 18.21%; Activity (HepG2 [29]): 26.59%
2 | O=C(OC1(C(=O)Nc2ccc([N+](=O)[O-])cc2)CCCCC1)C(O)c1ccccc1 (stereo not drawn) | 44.185% | 53.25% | 21.74% | 7.11% | 1.305 ng/mL | 55.04% | 3.76% | 84.4 nM | 0.0507 µM | 2.36 ng/mL | 23.645% | 48.905% | Active | 2.12% | 11 | 42.85% | 52.835% | Active | 22.345% | 16.8 | Activity (HepG2 [19]): Active; Activity (HepG2 [20]): 6.055%; Ratio IC50 [21]: 10.82; Activity (NFS-60 [22]): 21.04%; IC50 (NFS-60 [23]): 7.8 nM; Activity (MCF7 [24]): 43.92%; Activity (HepG2 [25]): 47.87%; Activity (MCF7 [26]): 28.9%; Activity (NFS-60 [27]): Active; Activity (NFS-60 [28]): 22.89%; Activity (HepG2 [29]): 41.88%
3 | O=C(OC1(C(=O)Nc2ccc([N+](=O)[O-])cc2)CCCCC1)c1ccc([N+](=O)[O-])cc1 | 41.795% | 55.46% | 24.58% | 19.9% | 1.28 ng/mL | 50.94% | 1.96% | 761 nM | 0.149 µM | 2.34 ng/mL | 18.965% | 41.815% | Active | 2.41% | 54 | 23.385% | 49.59% | Active | 24.065% | 87.5 | Activity (HepG2 [19]): Active; Activity (HepG2 [20]): 18.43%; Ratio IC50 [21]: 98.831; Activity (NFS-60 [22]): 22.83%; IC50 (NFS-60 [23]): 7.7 nM; Activity (MCF7 [24]): 54.7%; Activity (HepG2 [25]): 57.37%; Activity (MCF7 [26]): 18.31%; Activity (NFS-60 [27]): Active; Activity (NFS-60 [28]): 17.56%; Activity (HepG2 [29]): 20.78%
